According to PMC2628580 (Chemistry & biology, 2008):
Entries after “also recorded” stand apart in the source; their conditions may differ. Values belong to the compound of their own block, whether it stands above or below them.

What was measured:
rat OR-I7 [1] = target: T1, rat OR-I7 (Rattus norvegicus, UniProt P23270); type: cell-based; conditions: for potency compared with n-alkanals (in words): activation dose-response curves; for activation of OR-I7 (in words): dose-response by calcium imaging; for maximal efficacy relative to 10 μM 1: mean ± SEM; for OR-I7 response at 30 μM (in words): calcium imaging trace of a GFP+ OSN
T1 sequence (P23270 1-327): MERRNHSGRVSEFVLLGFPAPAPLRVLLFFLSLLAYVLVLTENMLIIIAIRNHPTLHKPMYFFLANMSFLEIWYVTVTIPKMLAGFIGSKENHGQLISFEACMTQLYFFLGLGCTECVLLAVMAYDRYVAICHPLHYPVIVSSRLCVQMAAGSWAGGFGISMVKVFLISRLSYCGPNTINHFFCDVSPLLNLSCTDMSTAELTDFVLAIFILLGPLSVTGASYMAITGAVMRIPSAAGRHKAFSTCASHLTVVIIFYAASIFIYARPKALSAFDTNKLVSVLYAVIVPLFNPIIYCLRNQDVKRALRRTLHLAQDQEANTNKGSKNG
Procedure, shortened: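 Dissociated olfactory neurons from male Sprague-Dawley rats (6-7 wk) infected with adenovirus encoding OR-I7 plus separate GFP. GFP+ cells were fura-2AM loaded for 45 min at room temperature and imaged at 380/510 nm every 4 s. The compound came from 0.5M DMSO stock with DMSO-matched dilutions, given as 4 s pulses 3.25 min apart. Each movie was flanked by 10 μM normalizing stimuli and ΔF/F normalized to the trend line. Hill fit used ≥3 cells per point; EC50 ± SD.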

rat OSNs = assay: Panel screening of 1190 viable rat OSNs by calcium imaging; type: cell-based; conditions: 30 μM, 1190 tested rat OSNs
Procedure, shortened: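 Whole olfactory epithelium from uninfected rats was dissociated (collagenase, dispase), plated on concanavalin A coverslips and kept at 32 °C. Cells were loaded with fura-2AM and imaged at room temperature. Each test compound was given individually at 30 μM in random order, 5 min apart, with a DMSO vehicle application. 10 μM forskolin came last for normalization and viability. Responding cells were counted among 1190 tested.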

rat OR-I7 [2] = target: T1, rat OR-I7; assay: Antagonism of octanal; type: cell-based; conditions: against saturating 10 μM C8
Procedure, shortened: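 GFP+ OR-I7-expressing rat olfactory neurons were imaged with fura-2 at room temperature under continuous Ringer perfusion at pH 7.4. The test compound at various concentrations was co-applied with 10 μM octanal. The response was normalized to a trend line between flanking stimuli. An antagonist had to give under 90% of the octanal-alone response. Ratios are mean ± SEM. Inhibition curves were Hill-fitted, with at least three cells per point and IC50 ± SD.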

OR-I7 = conditions: vapor phase; ref Araneda et al., 2000; Zhao et al., 1998; cited from earlier work

Structure (SMILES): O=CCCCCC1CC1 [Compound 2]
- potency compared with n-alkanals (in words) (rat OR-I7 [1]): more potent than C8
- fold more potent than C7 (rat OR-I7 [1]; compound 2 vs C7, identical extended length): 40 fold
- activation of OR-I7 (in words) (rat OR-I7 [1]): strongly activated
- maximal efficacy relative to 10 μM 1 (rat OR-I7 [1]): 0.99 ± 0.02

Structure (SMILES): O=CCCCC1CCC1 [Compound 3]
- OR-I7 response at 30 μM (in words) (rat OR-I7 [1]): near saturating level
- potency compared with n-alkanals (in words) (rat OR-I7 [1]): more potent than both
- activation of OR-I7 (in words) (rat OR-I7 [1]): strongly activated
- maximal efficacy relative to 10 μM 1 (rat OR-I7 [1]): 1.06 ± 0.1
- difference in activity between compound 4 and compound 3 (rat OR-I7 [1]; ratio of EC50, compound 3 vs compound 4): 163 fold

Structure (SMILES): O=CCCC1CCCC1 [Compound 4]
- OR-I7 response at 30 μM (in words) (rat OR-I7 [1]): unresponsive
- activation of OR-I7 (in words) (rat OR-I7 [1]): weakly or not at all; also recorded: marginally active

Structure (SMILES): O=CCC1CCCCC1 [Compound 5]
- activation of OR-I7 (in words) (rat OR-I7 [1]): weakly or not at all; also recorded: inactive; also recorded: no substantial activity
- percentage of OSNs activated (rat OSNs): 3.4%

Structure (SMILES): O=CC1CCCCCC1 [Compound 6]
- activation of OR-I7 (in words) (rat OR-I7 [1]): weakly or not at all; also recorded: inactive
- antagonism of C8 activation of OR-I7 (in words) (rat OR-I7 [2]): antagonize C8 activity
- percentage of OSNs activated (rat OSNs): 3.6%

Structure (SMILES): CCC1CCC(CC=O)CC1 (stereo not shown) [Compound 11]
- potency compared with n-alkanals (in words) (rat OR-I7 [1]): more active than C8
- maximal efficacy relative to 10 μM octanal (rat OR-I7 [1]; cis/trans mixture): 1.07 ± 0.05

Structure (SMILES): CCCC=O [Compound C4, reference compound]
- activation of OR-I7 (in words) (rat OR-I7 [1]): inactive; also recorded: neither type of activity
- antagonism of C8 activation of OR-I7 (in words) (rat OR-I7 [2]): failure of C4 (3.9Å) to antagonize C8 activation; also recorded: neither type of activity

Second part, led by results:

- activation of OR-I7 (in words) (rat OR-I7 [1]): inactive
Structure (SMILES): CCCCC=O [Compound C5, reference compound]

- activation of OR-I7 (in words) (rat OR-I7 [1]): marginally active
Structure (SMILES): CCCCCC=O [Compound C6, reference compound]
- activation of OR-I7 by EOG (in words) (OR-I7): no activation

- increase in activity in the step from C6 to C7 (rat OR-I7 [1]; C7 vs C6, calcium imaging): 145 fold
- maximal efficacy relative to 10 μM 1 (rat OR-I7 [1]): 0.86 ± 0.07
Structure (SMILES): CCCCCCC=O [Compound C7, reference compound]
- activation of OR-I7 by EOG (in words) (OR-I7): activation

- maximal efficacy relative to 10 μM 1 (rat OR-I7 [1]): 0.89 ± 0.02
Structure (SMILES): CCCCCCCC=O [Compound C8, octanal, reference compound]
- percentage of OSNs activated (rat OSNs): 5.9%
